According to ChEMBL document CHEMBL4354867, “Validation and Characterization of Five Distinct Novel Inhibitors of Human Cytomegalovirus” (J Med Chem, 2020):
Active and inactive are the calls of the source. The rule behind the calls is not given here.

Key:
Format in all cases: functional, organism-based
Human betaherpesvirus 5 [1] = test: Inhibition of viral protein expression in HCMV Towne infected in human HFF cells assessed as reduction in UL84 expression at 3 uM treated with compound for 24 hrs followed by viral infection at MOI of 0.01 PFU/cell measured at 72 hrs post infection by Western blot analysis; conditions: strain Towne
Outline: (§1)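 HFFs pretreated with compound, then infected with HCMV Towne at MOI 1, 0.1 or 0.01. Viral proteins in cell lysates detected at 72 hpi by SDS-PAGE (8–10%), PVDF transfer and chemiluminescent immunoblot. Images from a representative experiment.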

Human gammaherpesvirus 4 = test: Antiviral activity against EBV infected in human AKATA cells assessed as reduction in IgG-induced lytic virus replication measured at 48 hrs post-lytic induction by qRT-PCR analysis; conditions: human gammaherpesvirus 4, 48 h; read-out: EC50
Human betaherpesvirus 5 [2] = test: Antiviral activity against HCMV Towne infected in human HFF cells assessed as reduction in plaque formation treated with compound following viral infection and incubated for 8 to 10 days by crystal violet staining based assay; conditions: Human betaherpesvirus 5, strain Towne
Human betaherpesvirus 5 [3] = test: Inhibition of viral protein expression in HCMV Towne infected in human HFF cells assessed as reduction in pp65 expression at 3 uM treated with compound for 24 hrs followed by viral infection at MOI of 0.01 PFU/cell measured at 72 hrs post infection by Western blot analysis; conditions: strain Towne; outline: as §1
Human betaherpesvirus 5 [4] = test: Inhibition of viral protein expression in HCMV Towne infected in human HFF cells assessed as reduction in IE1 expression at 3 uM treated with compound for 24 hrs followed by viral infection at MOI of 0.01 PFU/cell measured at 72 hrs post infection by Western blot analysis; conditions: strain Towne; outline: as §1
Human betaherpesvirus 5 [5] = test: Inhibition of viral protein expression in HCMV Towne infected in human HFF cells assessed as reduction in IE2 expression at 3 uM treated with compound for 24 hrs followed by viral infection at MOI of 0.01 PFU/cell measured at 72 hrs post infection by Western blot analysis; conditions: strain Towne; outline: as §1
Human betaherpesvirus 5 [6] = test: Inhibition of viral protein expression in HCMV Towne infected in human HFF cells assessed as reduction in UL84 expression at 3 uM treated with compound following viral infection at MOI of 1 PFU/cell measured at 72 hrs post infection by Western blot analysis; conditions: strain Towne
Outline: (§2)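 HFFs infected with HCMV Towne (MOI 1), then treated with compound. Lysates taken at 72 hpi, equal protein loaded on 8–10% Tris-glycine SDS-PAGE and transferred to PVDF. Primary antibodies overnight at 4 °C, HRP secondary, chemiluminescent detection; β-actin as loading control.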

Human betaherpesvirus 5 [7] = test: Inhibition of viral protein expression in HCMV Towne infected in human HFF cells assessed as reduction in UL44 expression at 3 uM treated with compound following viral infection at MOI of 1 PFU/cell measured at 72 hrs post infection by Western blot analysis; conditions: strain Towne; outline: as §2
Human betaherpesvirus 5 [8] = test: Antiviral activity against HCMV Towne infected in human HFF cells assessed as reduction in viral entry into host cell by measuring nuclear localization of pp65 at 3 uM treated with compound for 24 hrs followed by viral infection at MOI of 0.1 PFU/cell measured at 2 hrs post infection by immunofluorescence microscopy; conditions: strain Towne
Outline: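 HFFs on chamber slides pretreated 24 h with compound diluted in serum-free medium, then infected with HCMV Towne for 2 h. Heparin 30 μM as positive entry-block control. Cells methanol-fixed, then stained with anti-pp65 (1:50) and rhodamine anti-mouse IgG, with DAPI. Nuclear pp65 viewed by fluorescence microscopy at 40x; repeated three times.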

COc1ccc(Cl)cc1C(=O)Nc1ccc(NC(=O)c2ccco2)cc1
inhibition (Human betaherpesvirus 5 [1]): Active | EC50 (Human gammaherpesvirus 4): > 10 µM | EC50 (Human betaherpesvirus 5 [2]): 550 nM | inhibition (Human betaherpesvirus 5 [3]): Active | inhibition (Human betaherpesvirus 5 [4]): Active | inhibition (Human betaherpesvirus 5 [5]): Active | inhibition (Human betaherpesvirus 5 [6]): inactive | inhibition (Human betaherpesvirus 5 [7]): inactive | Activity (Human betaherpesvirus 5 [8]): Active
